# Experiments:
# [1] = target: T1, Dihydrofolate reductase (Bos taurus, UniProt P00376); assay: Inhibition of bovine liver DHFR measured for every 1 min of 10 mins
# T1 sequence (P00376 whole entry): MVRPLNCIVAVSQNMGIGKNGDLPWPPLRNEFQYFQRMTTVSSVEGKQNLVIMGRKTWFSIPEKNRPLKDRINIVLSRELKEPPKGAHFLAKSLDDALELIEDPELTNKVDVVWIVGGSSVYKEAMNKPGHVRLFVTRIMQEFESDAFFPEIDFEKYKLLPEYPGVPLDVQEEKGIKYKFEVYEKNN
# [2] = target: Dihydrofolate reductase (Bos taurus) (UniProt P00376); assay: Ratio of MTX IC50 to compound IC50 for bovine liver DHFR
# How it was run: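 Bovine liver DHFR in Tris buffer pH 7.5, with dihydrofolate substrate. Final working levels were 0.29 g/l NADPH and 15 U/l DHFR. Absorbance was read at 340 nm at room temperature in kinetic mode every 1 min for 10 min. ΔA/min was taken relative to DMSO control to give % inhibition versus log concentration, from which the IC50 was derived. Methotrexate was the reference.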
structure (smiles),measurement,setting,value
COc1ccc(/C=C2\CCCC3=C(c4ccc(OC)c(OC)c4)Nc4cc(C)c(C)cc4N=C32)cc1OC,IC50,[1],4 nM
same,Ratio IC50,[2],20

# Source: ChEMBL document CHEMBL3112482, “Nonclassical antifolates, part 5. Benzodiazepine analogs as a new class of DHFR inhibitors: synthesis, antitumor testing and molecular modeling study” (Eur J Med Chem, 2014)
